From ChEMBL document CHEMBL1909630, “Azaxanthene based selective glucocorticoid receptor modulators: design, synthesis, and pharmacological evaluation of (S)-4-(5-(1-((1,3,4-thiadiazol-2-yl)amino)-2-methyl-1-oxopropan-2-yl)-5H-chromeno[2,3-b]pyridin-2-yl)-2-fluoro-N,N-dimethylbenzamide (BMS-776532) and its methylene homologue …” (J Med Chem, 2011)

Tests used:
Glucocorticoid receptor [1] = molecular target: T1, Glucocorticoid receptor (Homo sapiens, UniProt P04150); assay: Transrepression activity at glucocorticoid receptor alpha in phorbol myristate acetate-stimulated human A549 cells assessed as inhibition of AP1 response element by luciferase reporter gene assay; type: cell-based
T1 sequence (P04150 whole entry): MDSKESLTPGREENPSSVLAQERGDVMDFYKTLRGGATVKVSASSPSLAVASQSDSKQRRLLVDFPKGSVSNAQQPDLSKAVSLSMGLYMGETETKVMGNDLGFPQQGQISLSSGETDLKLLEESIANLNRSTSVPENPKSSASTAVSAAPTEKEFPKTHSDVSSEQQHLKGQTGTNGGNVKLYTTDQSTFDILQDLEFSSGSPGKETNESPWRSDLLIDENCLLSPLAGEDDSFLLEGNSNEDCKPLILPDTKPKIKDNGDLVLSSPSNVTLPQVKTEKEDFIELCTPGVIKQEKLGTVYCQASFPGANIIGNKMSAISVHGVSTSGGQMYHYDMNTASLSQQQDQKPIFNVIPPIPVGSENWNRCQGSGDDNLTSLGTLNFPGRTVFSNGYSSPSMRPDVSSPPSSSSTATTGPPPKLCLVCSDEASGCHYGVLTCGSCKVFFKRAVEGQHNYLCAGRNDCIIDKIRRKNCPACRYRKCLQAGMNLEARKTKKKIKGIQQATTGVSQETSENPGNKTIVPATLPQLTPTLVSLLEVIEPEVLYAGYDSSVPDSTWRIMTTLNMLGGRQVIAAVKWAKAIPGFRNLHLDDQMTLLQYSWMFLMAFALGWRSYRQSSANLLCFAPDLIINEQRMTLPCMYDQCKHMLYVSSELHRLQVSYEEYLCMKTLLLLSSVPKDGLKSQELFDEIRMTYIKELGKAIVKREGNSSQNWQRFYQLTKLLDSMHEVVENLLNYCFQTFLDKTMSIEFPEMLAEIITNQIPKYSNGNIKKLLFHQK

Glucocorticoid receptor [2] = molecular target: T1, Glucocorticoid receptor; assay: Transactivation activity at GR-alpha in human NP1 Hela cells assessed as induction of GAL4-DBD after 20 hrs by luciferase reporter gene assay; type: cell-based
Glucocorticoid receptor [3] = molecular target: T1, Glucocorticoid receptor; assay: Transactivation activity at GR-alpha in human NP1 Hela cells assessed as inhibition of GAL4-DBD after 20 hrs by luciferase reporter gene assay; type: cell-based
Glucocorticoid receptor [4] = molecular target: T1, Glucocorticoid receptor; assay: Displacement of GS-red from glucocorticoid receptor by fluorescence polarization assay
Glucocorticoid receptor [5] = molecular target: T1, Glucocorticoid receptor; assay: Transactivation activity at glucocorticoid receptor alpha human 13D3/Huh7 cells assessed as induction of TAT activity after 4 hrs by spectrophotometry; type: cell-based, Huh-7
Glucocorticoid receptor [6] = molecular target: T1, Glucocorticoid receptor; assay: Transrepression activity at glucocorticoid receptor alpha in IL-1beta-stimulated human A549 cells assessed as inhibition of NFkappaB-dependent E-selectin transcription by luciferase reporter gene assay; type: cell-based
Blood [7] = assay: Antiinflammatory activity in human whole blood assessed as inhibition of TNF-alpha-induced IL-8 production after overnight incubation by ELISA relative to dexamethasone; type: functional
Blood [8] = assay: Antiinflammatory activity in human whole blood assessed as inhibition of LPS-induced TNFalpha production after overnight incubation by ELISA relative to Dexamethasone; type: functional
Outline: (§1)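 Whole blood from two donors per experiment was collected into ACD-A. Compounds were added and the blood was incubated about 20 h at 37 °C under 5% CO2. Blood was then stimulated for 5 h with LPS (final 100 ng/mL, for TNFα) or IL-1β (final 10 ng/mL, for IL-8). Plasma TNFα or IL-8 was measured by ELISA. Efficacy was expressed as % of dexamethasone, and values are means of at least two experiments.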

Blood [9] = assay: Antiinflammatory activity in human whole blood assessed as inhibition of IL-1beta-induced IL-8 production after overnight incubation by ELISA relative to Dexamethasone; type: functional; outline: as §1
Blood [10] = assay: Antiinflammatory activity in human whole blood assessed as inhibition of IL-1beta-induced IL-8 production after overnight incubation by ELISA; type: functional, tissue-based; outline: as §1
Blood [11] = assay: Antiinflammatory activity in human whole blood assessed as inhibition of LPS-induced TNFalpha production after overnight incubation by ELISA; type: functional, tissue-based; outline: as §1
Blood [12] = assay: Antiinflammatory activity in human whole blood assessed as inhibition of TNF-alpha-induced IL-8 production after overnight incubation by ELISA; type: functional, tissue-based

SMILES | EC50 (Glucocorticoid receptor [1]) [nM] | EC50 (Glucocorticoid receptor [2]) [nM] | EC50 (Glucocorticoid receptor [3]) [nM] | Ki (Glucocorticoid receptor [4]) [nM] | EC50 (Glucocorticoid receptor [5]) [nM] | EC50 (Glucocorticoid receptor [6]) [nM] | Imax (Blood [7]) [%] | Imax (Blood [8]) [%] | Imax (Blood [9]) [%] | EC50 (Blood [10]) [nM] | EC50 (Blood [11]) [nM] | EC50 (Blood [12]) [nM]
CC(C)(C(=O)Nc1nncs1)[C@H]1c2ccccc2Oc2nc(-c3ccc(C(=O)N4CCCCC4)cc3)ccc21 | 15.7 | 273 | 167 | 1.3 | > 5000 | 28.6 | – | – | – | – | – | –
CC(C)(C(=O)Nc1nncs1)[C@H]1c2ccccc2Oc2nc(-c3ccc(C(=O)N4CCOCC4)cc3)ccc21 | 12.4 | 39.2 | 28.6 | 2.6 | – | 6.3 | – | – | – | – | – | –
CC(=O)c1ccc(-c2ccc3c(n2)Oc2ccccc2[C@@H]3C(C)(C)C(=O)Nc2nncs2)cc1F | 42 | > 10000 | 134 | 6 | > 5000 | – | – | – | – | – | – | –
CNC(=O)c1ccc(-c2ccc3c(n2)Oc2ccccc2[C@@H]3C(C)(C)C(=O)Nc2nncs2)cc1 | 167 | > 10000 | 806 | 9.17 | > 5000 | 216 | – | – | – | – | – | –
Cc1ccccc1-c1ccc2c(n1)Oc1ccccc1[C@@H]2C(C)(C)C(=O)Nc1nncs1 | 122 | > 10000 | 1560 | 10.5 | > 5000 | > 5000 | – | – | – | – | – | –
CC(C)(C(=O)Nc1nncs1)[C@H]1c2ccccc2Oc2nc(-c3ccc(C(=O)N4CCCC4)c(F)c3)ccc21 | 25 | 177 | 205 | 1.96 | 389 | 29.2 | 61 | 80 | 86 | 238 | 886 | 1300
CN(C)C(=O)c1ccc(-c2ccc3c(n2)Oc2ccccc2[C@H]3C(C)(C)C(=O)Nc2nncs2)cc1 | > 10000 | > 10000 | 1740 | – | > 5000 | – | – | – | – | – | – | –
CN(C)C(=O)c1ccc(-c2ccc3c(c2)Oc2ccccc2C3C(C)(C)C(=O)Nc2nncs2)nc1 (racemic) | 58 | 382 | 162 | 4.1 | > 5000 | – | – | – | – | – | – | –
COc1ccc(-c2ccc3c(n2)Oc2ccccc2[C@H]3C(C)(C)C(=O)Nc2nncs2)cc1 | > 10000 | > 10000 | 4360 | 49.5 | > 5000 | 355 | – | – | – | – | – | –
CN(C)c1ccc(-c2ccc3c(n2)Oc2ccccc2[C@@H]3C(C)(C)C(=O)Nc2nncs2)cc1 | 13.6 | 926 | 242 | 3.8 | – | 20 | – | – | – | – | – | –
CN(C)C(=O)c1ccc(-c2ccc3c(c2)Oc2ccccc2C3C(C)(C)C(=O)Nc2nncs2)cc1 (racemic) | 77.9 | > 10000 | 610 | 8.6 | > 5000 | 74.9 | – | – | – | – | – | –
CC(C)(C(=O)Nc1nncs1)C1c2ccccc2Oc2ncccc21 (racemic) | – | – | – | 412 | – | – | – | – | – | – | – | –
CCc1ccc(-c2ccc3c(n2)Oc2ccccc2[C@H]3C(C)(C)C(=O)Nc2nncs2)cc1 | 17.7 | 108 | 27 | 1 | 732 | 8.3 | – | – | – | – | – | –
Cc1ccc(-c2ccc3c(n2)Oc2ccccc2[C@@H]3C(C)(C)C(=O)Nc2nncs2)cc1 | 46.8 | 2210 | 260 | 2.5 | > 5000 | 26.6 | – | – | – | – | – | –
Cc1cccc(-c2ccc3c(n2)Oc2ccccc2[C@@H]3C(C)(C)C(=O)Nc2nncs2)c1 | 654 | > 10000 | 1560 | 24 | > 5000 | > 5000 | – | – | – | – | – | –
CC(C)(C(=O)Nc1nncs1)[C@H]1c2ccccc2Oc2nc(-c3ccccc3)ccc21 | > 1500 | > 10000 | 187 | – | > 5000 | – | – | – | – | – | – | –
C[C@@H]1C[C@H]2[C@@H]3CCC4=CC(=O)C=C[C@]4(C)[C@@]3(F)[C@@H](O)C[C@]2(C)[C@@]1(O)C(=O)CO [DEXAMETHASONE] | – | – | – | – | – | – | – | – | – | 5.1 | 6.9 | –
CNC(=O)c1ccc(-c2ccc3c(n2)Oc2ccccc2[C@@H]3C(C)(C)C(=O)Nc2nncs2)cc1F | 34.1 | > 10000 | 408 | 5.48 | > 5000 | 157 | 15 | 58 | 35 | > 20000 | 819 | > 20000
CC(C)(C(=O)Nc1nncs1)[C@H]1c2ccccc2Oc2nc(-c3ccc(C(=O)O)cc3)ccc21 | 544 | > 10000 | > 5000 | 15.4 | – | 1090 | – | – | – | – | – | –
CC(C)(C(=O)Nc1nncs1)[C@H]1c2ccccc2Oc2nc(-c3ccc(C(=O)N4CCOCC4)c(F)c3)ccc21 | 11.7 | 78.9 | 34.4 | 2.7 | 93 | 11.7 | 84 | 88 | 92 | 789 | 469 | 382
COc1ccc(-c2ccc3c(n2)Oc2ccccc2[C@@H]3C(C)(C)C(=O)Nc2nncs2)cc1 | 28.3 | > 10000 | 105 | 1.2 | > 5000 | 21.3 | – | – | – | – | – | –
CC(C)(C(=O)Nc1nncs1)[C@@H]1c2ccccc2Oc2nc(-c3ccc(O)cc3)ccc21 | 90.8 | > 10000 | 201 | 5.7 | – | 108 | – | – | – | – | – | –
CCS(=O)(=O)c1ccc(-c2ccc3c(n2)Oc2ccccc2[C@@H]3C(C)(C)C(=O)Nc2nncs2)cc1 | 28.6 | 206 | 196 | 4 | > 5000 | 22.8 | – | – | – | – | – | –
CC(C)(C(=O)Nc1nncs1)[C@H]1c2ccccc2Oc2nc(-c3ccc(C(=O)N4CCCCC4)c(F)c3)ccc21 | 27.5 | > 10000 | 204 | 1.68 | > 5000 | 25.6 | 45 | 73 | 27 | 3190 | 5470 | > 20000
CCN(C)C(=O)c1ccc(-c2ccc3c(n2)Oc2ccccc2[C@H]3C(C)(C)C(=O)Nc2nncs2)cc1Cl | 124 | 702 | 721 | 15.7 | 2400 | 64.9 | – | – | – | – | – | –
CC(C)(C(=O)Nc1nncs1)[C@H]1c2ccccc2Oc2nc(-c3ccc(C(=O)N4CCC(F)(F)C4)c(Cl)c3)ccc21 | 50 | 165 | 130 | 3.08 | 329 | 33.8 | 59 | 85 | 82 | 5250 | 932 | 2850
CCN(C)C(=O)c1ccc(-c2ccc3c(n2)Oc2ccccc2[C@H]3C(C)(C)C(=O)Nc2nncs2)cc1 | 17.4 | 32.4 | 36.7 | 0.67 | 740 | 7.8 | – | 100 | – | – | 78.5 | –
CC(=O)c1ccc(-c2ccc3c(n2)Oc2ccccc2[C@@H]3C(C)(C)C(=O)Nc2nncs2)cc1 | 6.2 | 75.4 | 31 | 2.9 | 1100 | 10.2 | – | – | – | – | – | –
CC(C)(C(=O)Nc1nncs1)[C@H]1c2ccccc2Oc2nc(-c3ccc(C(N)=O)cc3)ccc21 | > 10000 | > 10000 | 202 | – | > 5000 | – | – | – | – | – | – | –
CN(C)C(=O)c1cnc(-c2ccc3c(c2)Oc2ccccc2C3C(C)(C)C(=O)Nc2nncs2)nc1 (racemic) | 183 | 596 | 592 | 4.2 | – | – | – | – | – | – | – | –
